Assay results as given in the array DNA melting data of Ke et al. (doi:10.1101/2024.01.08.574731).

Tests used:
[1] = melting temperature; fluorescence melt of hairpins on a sequencing array, two-state fit, raised by 9.35 °C to match UV melts; conditions: sodium 0.088 M
How it was run: (§1)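 Melting temperature and folding enthalpy were obtained by bootstrapped two-state fitting. Fits used Cy3 fluorescence of library hairpins with annealed Cy3 and quencher oligos on a sequenced MiSeq flow cell, imaged in 50 mM Na-HEPES pH 8.0, 25 mM NaCl in 2.5 °C steps up to 60 °C and normalised to pre-quench Cy3 and control constructs. Four replicates were combined by inverse-variance weighting, and fitted temperatures were raised by 9.35 °C to match UV melts.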

[2] = folding enthalpy; higher = less favourable; fluorescence melt of hairpins on a sequencing array, two-state fit; conditions: sodium 0.088 M
How it was run: as §1

Sequence	Tm [1] [°C]	folding enthalpy [2] [kcal/mol]
GCTTGCGAAAGCAGCAGC ((((((....)))..)))	46.4	-11.4
GCTTGCGGAAACACAAGC (((((.(....).)))))	46.8	-23.6
GCTTGCGGAAACGCAGGC ((.((((....)))).))	62.8	-35.1
GCTTGGCGAAAGCACAGC (((..((....))..)))	42.2	-18.2
GCTTGGCGAAAGCATAGC (((..((....))..)))	46.2	-20.3
GCTTGGCGAAAGCCAGC (((.(((....))))))	59	-14.3
GCTTGGCGAAAGCCGCGC ((..(((....)))..))	57.6	-15.6
GCTTGGCGAAAGCCTCGC ((..(((....)))..))	41.8	-17.4
GCTTGGCGAAAGCCTGGC ((..(((....)))..))	52.3	-17.4
GCTTGGCGAAAGCTAAGC ((((.((....)).))))	64.7	-30
GCTTGGGGAAACTCAAGC (((((.(....).)))))	51.3	-35.8
GCTTGGTCGAAAGACAGC (((..(((....))))))	43.2	-14.8
GCTTGTCGAAAGACAGC (((.(((....))))))	52.9	-19.9
GCTTGTGGAAACACAGGC ((.((((....)))).))	52	-27.2
GCTTGTGGAAACATAAGC ((((.((....)).))))	46.8	-29.9
GCTTTATCGAAAGATAGC (((..(((....))))))	31.6	-12.2
GCTTTCCGAAAGGACAGC (((.(((....))).)))	49.9	-35.7
GCTTTCGAAAGAAAGAGC ((((((....)))..)))	43.5	-19.7
GCTTTCGAAAGAAAGC ((((((....))))))	65.1	-42.3
GCTTTCGAAAGAAATAGC ((((((....)))..)))	36.8	-20
GCTTTCGAAAGAATGAGC ((((((....)))..)))	31.9	-14.8
GCTTTCGAAAGAATTAGC ((((((....)))..)))	30.5	-15.1
GCTTTGAAAAAAGC (((((....)))))	47.4	-21.3

Sequence	Tm [1] [°C]	folding enthalpy [2] [kcal/mol]
GCTTTGCGAAAGCAAGGC ((.((((....)))).))	62.1	-21.3
GCTTTGCGAAAGCATAGC (((.(((....))).)))	53.2	-47.2
GCTTTGCGAAAGCCATGC ((.(.((....)).).))	31.3	-11.6
GCTTTGCGAAAGCTAAGC ((((.((....)).))))	62.7	-28.8
GCTTTGCGAAAGCTCAGC (((..((....))..)))	44.3	-14.4
GCTTTGCGAAAGCTGAGC (((..((....))..)))	56.8	-15.2
GCTTTGGGAAACCAAAGC (((((((....)))))))	65	-47.1
GCTTTGGGAAACCAGAGC (((.(((....))).)))	48	-27
GCTTTTGGAAACGAAAGC (((((.(....).)))))	47.2	-39
GGAAAACGAAAGTTATCC (((.(((....))).)))	37	-29.6
GGAAAACGAAAGTTGTCC (((.(((....))).)))	44.6	-26.1
GGAAAATCGAAAGATTCC (((..(((....))))))	29.1	-7.3
GGAAACCGAAAGGTCTCC (((.(((....))).)))	44.8	-27.5
GGAAACCGAAAGGTTCC (((.(((....))))))	51.9	-18.8
GGAAACGAAAGTTCCTCC ((((((....)))..)))	44.1	-18.3
GGAAACGAAAGTTGCTCC ((((((....)))..)))	27.1	-12.8
GGAAACGAAAGTTTCC ((((((....))))))	63.3	-34.6
GGAAACGAAAGTTTCTCC ((((((....)))..)))	45.9	-13.8
GGAAACGGAAACGCTTCC ((((.((....)).))))	43.4	-34.1
GGAAACGGAAACGTTCCC ((.((((....)))).))	45.1	-23.1
GGAAAGCGAAAGCTCTCC (((.(((....))).)))	44	-22.8
GGAAAGTCGAAAGACTCC (((..(((....))))))	33.7	-15.6
